The test system of one series is PANC-1. The series can be described thus: Growth inhibition human PANC-1 cells after 72 hrs by resazurin or MTT assay. Format: functional. Summed up: (§1)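 Tumour cell lines kept in RPMI-1640, DMEM or MEM with 10% FBS at 37 °C, 5% CO2, mycoplasma-free. Exposure lasted 72 h. Viability was read by MTT for adherent solid-tumour lines and by resazurin for suspension leukaemia lines. GI50 came from nonlinear regression, given as mean ± standard deviation of at least two replicates unless stated otherwise.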

Series [1] in a line: Toxicity in BALB/c mouse assessed as pathological alterations in left femora at 70 mg/kg, po administered once daily for 7 days and measured on day 15. The format is organism-based. Particulars: in vivo, 168 h, time 7 day.
Series [2] in a line: Growth inhibition human WI38 cells after 72 hrs by resazurin or MTT assay. The format is cell-based. Particulars: WI-38 cells. In general terms: The colour change of resazurin is a common sign of viable cells or microbes.
Series [3] in a line: Toxicity in BALB/c mouse assessed as destruction of vessel walls at 70 mg/kg, po administered once daily for 7 days and measured on day 15. Format: organism-based. Particulars: in vivo, 168 h, time 7 day.
Series [4] can be described thus: Half life in Sprague-Dawley rat at 5 mg/kg, iv measured up to 24 hrs by LC-MS/MS analysis. Particulars: in vivo. The format is ADME, organism-based.
A short description of series [5]: Toxicity in BALB/c mouse assessed as infiltration of inflammatory cells at 70 mg/kg, po administered once daily for 7 days and measured on day 15. The note with it: in vivo, 168 h, time 7 day. Format: organism-based.
The nature of series [6]: Toxicity in BALB/c mouse assessed as increase in dead splenocytes at 70 mg/kg, po administered once daily for 7 days and measured on day 15 by flow cytometric analysis. Particulars: in vivo, 168 h, time 7 day. The format is organism-based. In general terms: Flow cytometry measures light scatter and fluorescence of single cells or particles in a stream.
Series [7] in a line: AUC in Sprague-Dawley rat at 20 mg/kg, po measured up to 24 hrs by LC-MS/MS analysis. The format is ADME, organism-based. Also on record: route oral, dose 20 mg/kg, time <=24. The note with it: in vivo.
Another series deals with T47D. In words: Growth inhibition human T47D cells after 72 hrs by resazurin or MTT assay. The format is functional. Summed up: as §1
The next series concerns MV4-11. In words: Growth inhibition of human MV4-11 cells after 72 hrs by resazurin staining based assay. Format: functional. A digest of the protocol: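 MV4-11 leukaemia cells grown in medium with 10% FBS at 37 °C, 5% CO2. Growth was read by a 72-h resazurin viability assay. GI50 was obtained by nonlinear regression and reported as mean ± standard deviation of at least two replicates.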

The test system of the next series is HCT-116. The series can be described thus: Growth inhibition human HCT-116 cells after 72 hrs by resazurin or MTT assay. Format: functional. Summed up: as §1
In a further series the target is CDK8/Cyclin C (Homo sapiens, UniProt P49336). In words: Inhibition of CDK8/cyclin C (unknown origin) using RBER-IRStide as substrate incubated for 60 mins in presence of [gamma33P]ATP by scintillation counting method. Format: protein-complex assay.
Chain of CDK8/Cyclin C (P49336 whole entry): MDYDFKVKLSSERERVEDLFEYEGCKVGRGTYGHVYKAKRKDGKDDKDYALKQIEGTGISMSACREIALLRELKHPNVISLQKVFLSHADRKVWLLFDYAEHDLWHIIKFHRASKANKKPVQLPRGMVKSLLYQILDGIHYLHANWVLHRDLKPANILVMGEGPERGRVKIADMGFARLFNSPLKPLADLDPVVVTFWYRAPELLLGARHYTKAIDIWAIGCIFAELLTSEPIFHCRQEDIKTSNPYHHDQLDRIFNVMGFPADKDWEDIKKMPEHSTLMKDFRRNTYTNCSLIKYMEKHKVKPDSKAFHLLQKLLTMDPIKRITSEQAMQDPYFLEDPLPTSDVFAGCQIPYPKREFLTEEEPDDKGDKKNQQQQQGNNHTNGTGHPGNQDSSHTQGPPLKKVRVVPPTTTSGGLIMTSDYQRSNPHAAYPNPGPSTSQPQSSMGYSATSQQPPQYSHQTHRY
Chain of CDK8/Cyclin C (P24863 whole entry, further chain): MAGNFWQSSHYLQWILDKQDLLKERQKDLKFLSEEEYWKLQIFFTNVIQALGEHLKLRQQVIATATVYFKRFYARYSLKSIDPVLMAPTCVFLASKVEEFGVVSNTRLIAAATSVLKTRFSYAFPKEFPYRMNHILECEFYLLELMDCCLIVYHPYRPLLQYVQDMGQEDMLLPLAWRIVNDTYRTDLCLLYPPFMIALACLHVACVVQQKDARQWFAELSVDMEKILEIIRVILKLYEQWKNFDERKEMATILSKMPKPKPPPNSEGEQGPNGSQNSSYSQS
The test system of a further series is MDA-MB-231. In words: Growth inhibition human MDA-MB-231 cells after 72 hrs by resazurin or MTT assay. The format is functional. Summed up:
as §1

Series [8] deals with Cyclin-Y/Cyclin-dependent kinase 16 (Homo sapiens) (UniProt Q00536+Q8ND76). In words: Inhibition of CDK16/Cyclin Y (unknown origin) at 1 uM. The format is protein-complex assay. Summed up:
(§2)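 Residual activity of each kinase with compound at 1 µM, measured in a contracted radioisotope-based kinase profiling assay and expressed as % kinase activity remaining.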

Series [9] can be described thus: Toxicity in BALB/c mouse assessed as loss of ground substance at 70 mg/kg, po administered once daily for 7 days and measured on day 15. The note with it: in vivo, 168 h, time 7 day. The format is organism-based.
The target of series [10] is CDK7/Cyclin H/MNAT1 (Homo sapiens) (UniProt P51946+P50613+P51948). In words: Inhibition of CDK7/cyclin H/MNAT1 (unknown origin) at 1 uM. Format: protein-complex assay. A digest of the protocol:
as §2

Series [11] is described as follows: Inhibition of CYP4501A in human liver microsomes using ethoxyresorufin O-deethylation as substrate by LC-MS/MS analysis.
Series [12] deals with CDK9/cyclin T1 (Homo sapiens) (UniProt O60563+P50750). In words: Inhibition of CDK9/Cyclin T1 (unknown origin) at 1 uM relative to control. Format: protein-complex assay. A digest of the protocol:
as §2

For series [13], the target named is CDK18/Cyclin Y (Homo sapiens) (UniProt Q07002+Q8ND76). The series can be described thus: Inhibition of CDK18/Cyclin Y (unknown origin) at 1 uM. The format is protein-complex assay. A digest of the protocol:
as §2

The target in series [14] is CDK6/cyclin D3 (Homo sapiens) (UniProt P30281+Q00534). In words: Inhibition of CDK6/cyclin-D3 (unknown origin) at 1 uM. The format is protein-complex assay. A digest of the protocol:
as §2

The target of series [15] is Protein kinase C theta type (Homo sapiens, UniProt Q04759). The series can be described thus: Inhibition of human full length PKCtheta at 1 uM using histone H1 as substrate incubated for 40 mins in presence of [gamma-33P]-ATP by scintillation counting method relative to control. Summed up: (§3)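 Single-point screen of residual kinase activity (%) at 1 µM compound. Run as a contract radiometric [γ-33P]-ATP kinase assay, either the KinaseProfiler service or the HotSpot assay. ATP was set at the experimentally determined Km(ATP) of each kinase.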
Chain of Protein kinase C theta type (Q04759 whole entry, looked up): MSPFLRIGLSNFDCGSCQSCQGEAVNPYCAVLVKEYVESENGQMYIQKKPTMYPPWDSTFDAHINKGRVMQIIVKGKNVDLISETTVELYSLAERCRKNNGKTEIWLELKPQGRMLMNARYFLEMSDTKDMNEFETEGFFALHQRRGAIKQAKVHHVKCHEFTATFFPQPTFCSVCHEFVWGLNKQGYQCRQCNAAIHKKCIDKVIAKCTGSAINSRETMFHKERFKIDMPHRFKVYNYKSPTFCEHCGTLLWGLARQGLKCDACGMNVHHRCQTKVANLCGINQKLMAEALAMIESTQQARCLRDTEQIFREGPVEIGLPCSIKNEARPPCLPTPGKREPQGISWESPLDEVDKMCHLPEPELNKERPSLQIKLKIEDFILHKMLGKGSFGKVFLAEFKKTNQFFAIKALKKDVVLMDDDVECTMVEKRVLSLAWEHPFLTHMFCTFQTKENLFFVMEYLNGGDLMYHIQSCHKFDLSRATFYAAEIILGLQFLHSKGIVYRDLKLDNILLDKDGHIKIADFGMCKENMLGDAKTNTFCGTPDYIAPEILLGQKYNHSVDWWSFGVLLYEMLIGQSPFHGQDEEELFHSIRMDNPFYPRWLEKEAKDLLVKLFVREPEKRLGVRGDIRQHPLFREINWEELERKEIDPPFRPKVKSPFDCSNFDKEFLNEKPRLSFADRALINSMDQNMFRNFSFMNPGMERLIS

A short description of series [16]: Tmax in BALB/c mouse at 2 mg/kg, iv measured up to 24 hrs by LC-MS/MS analysis. The note with it: in vivo.
In series [17] the target is Cyclin-dependent kinase 14/Cyclin-Y (Homo sapiens) (UniProt O94921+Q8ND76). The series can be described thus: Inhibition of CDK14/Cyclin Y (unknown origin) at 1 uM. Format: protein-complex assay. A digest of the protocol: as §2
A short description of series [18]: Toxicity in BALB/c mouse assessed as disordered chondrocyte columns at 70 mg/kg, po administered once daily for 7 days and measured on day 15. Format: organism-based. Particulars: in vivo, 168 h, time 7 day.
Series [19] concerns the target T1, Cyclin-dependent kinase 5/CDK5 activator 1 (Homo sapiens) (UniProt Q00535+Q15078). The series can be described thus: Inhibition of CDK5/p25 (unknown origin) at 1 uM. The format is protein-complex assay. Summed up:
as §2

The nature of series [20]: Volume of distribution at steady state in BALB/c mouse at 2 mg/kg, iv measured up to 24 hrs by LC-MS/MS analysis. The note with it: in vivo, read-out: Vdss.
Series [21] is described as follows: Tmax in BALB/c mouse at 10 mg/kg, po measured up to 24 hrs by LC-MS/MS analysis. The note with it: in vivo.
Series [22] can be described thus: Oral bioavailability in BALB/c mouse at 10 mg/kg measured up to 24 hrs by LC-MS/MS analysis. Particulars: in vivo.
Series [23] in a line: Half life in BALB/c mouse at 2 mg/kg, iv measured up to 24 hrs by LC-MS/MS analysis. Particulars: in vivo.
The target of series [24] is T1, Cyclin-dependent kinase 5/CDK5 activator 1 (Homo sapiens). The series can be described thus: Inhibition of CDK5/p35 (unknown origin) at 1 uM. Format: protein-complex assay. Summed up: as §2
Series [25] has as its system Glycogen synthase kinase-3 alpha (Homo sapiens), P49840 [UNDEFINED MUTATION]. In words: Inhibition of human GSKalpha S449A mutant (2 to 3nd residues) at 1 uM using YRRAAVPPSPSLSRHSSPHQS(p) EDEEE as substrate incubated for 40 mins in presence of [gamma-33P]-ATP by scintillation counting method relative to control. A digest of the protocol: as §3
Series [26] has as its target CDK3/Cyclin E (Homo sapiens) (UniProt P24864+Q00526). In words: Inhibition of CDK3/cyclin-E (unknown origin) at 1 uM. The format is protein-complex assay. Summed up: as §2
Series [27] is described as follows: Toxicity in BALB/c mouse assessed as increase in body weight at 70 mg/kg, po administered once daily for 7 days and measured on day 15 relative to control. The format is organism-based. Particulars: in vivo, 168 h, time 7 day.

Data on two compounds can be found in ChEMBL document CHEMBL4732199, “Potent and orally bioavailable CDK8 inhibitors: Design, synthesis, structure-activity relationship analysis and biological evaluation” (Eur J Med Chem, 2021).

Activity calls are given as the source filed them.

T1 sequence (Q00535 whole entry): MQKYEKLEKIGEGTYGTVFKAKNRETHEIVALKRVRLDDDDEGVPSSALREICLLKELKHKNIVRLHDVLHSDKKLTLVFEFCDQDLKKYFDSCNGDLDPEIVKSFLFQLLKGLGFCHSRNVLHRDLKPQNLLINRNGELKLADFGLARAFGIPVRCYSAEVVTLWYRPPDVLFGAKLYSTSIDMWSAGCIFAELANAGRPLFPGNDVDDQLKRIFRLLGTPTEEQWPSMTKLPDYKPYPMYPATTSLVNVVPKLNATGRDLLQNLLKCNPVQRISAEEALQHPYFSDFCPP
T1 sequence (Q15078 99-307 partner limits assumed): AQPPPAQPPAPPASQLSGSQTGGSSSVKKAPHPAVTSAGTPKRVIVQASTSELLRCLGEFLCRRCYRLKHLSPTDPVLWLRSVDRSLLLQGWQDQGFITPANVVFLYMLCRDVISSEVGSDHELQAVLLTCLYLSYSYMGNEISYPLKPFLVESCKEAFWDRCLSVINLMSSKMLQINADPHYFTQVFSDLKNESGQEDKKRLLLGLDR
Chain of Glycogen synthase kinase-3 alpha (Homo sapiens), P49840 [UNDEFINED MUTATION] (P49840 whole entry, looked up, stated change not applied): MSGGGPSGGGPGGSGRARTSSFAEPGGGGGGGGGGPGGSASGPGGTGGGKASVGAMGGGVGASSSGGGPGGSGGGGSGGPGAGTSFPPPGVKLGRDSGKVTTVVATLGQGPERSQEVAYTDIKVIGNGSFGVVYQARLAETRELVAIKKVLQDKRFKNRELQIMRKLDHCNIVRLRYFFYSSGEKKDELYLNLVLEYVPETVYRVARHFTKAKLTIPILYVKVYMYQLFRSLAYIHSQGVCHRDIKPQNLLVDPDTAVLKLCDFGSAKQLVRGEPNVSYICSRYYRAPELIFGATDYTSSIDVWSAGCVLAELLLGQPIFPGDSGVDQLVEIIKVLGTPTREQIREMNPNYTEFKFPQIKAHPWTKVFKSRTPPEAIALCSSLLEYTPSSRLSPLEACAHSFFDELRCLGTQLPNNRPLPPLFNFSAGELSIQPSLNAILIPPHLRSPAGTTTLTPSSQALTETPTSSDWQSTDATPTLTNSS
Chain of CDK3/Cyclin E (Homo sapiens) (P24864 whole entry, looked up): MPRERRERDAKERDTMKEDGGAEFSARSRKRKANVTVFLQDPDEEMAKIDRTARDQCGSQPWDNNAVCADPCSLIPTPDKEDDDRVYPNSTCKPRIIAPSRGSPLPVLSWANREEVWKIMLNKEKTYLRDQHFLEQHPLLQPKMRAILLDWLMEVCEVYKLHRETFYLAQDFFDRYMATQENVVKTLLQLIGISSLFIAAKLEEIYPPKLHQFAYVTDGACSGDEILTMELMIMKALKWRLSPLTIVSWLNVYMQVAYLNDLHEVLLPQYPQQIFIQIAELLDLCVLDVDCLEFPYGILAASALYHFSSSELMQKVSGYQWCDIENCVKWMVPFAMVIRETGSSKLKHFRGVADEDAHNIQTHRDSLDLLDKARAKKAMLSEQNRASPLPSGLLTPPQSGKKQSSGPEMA
Chain of CDK3/Cyclin E (Homo sapiens) (Q00526 whole entry, looked up): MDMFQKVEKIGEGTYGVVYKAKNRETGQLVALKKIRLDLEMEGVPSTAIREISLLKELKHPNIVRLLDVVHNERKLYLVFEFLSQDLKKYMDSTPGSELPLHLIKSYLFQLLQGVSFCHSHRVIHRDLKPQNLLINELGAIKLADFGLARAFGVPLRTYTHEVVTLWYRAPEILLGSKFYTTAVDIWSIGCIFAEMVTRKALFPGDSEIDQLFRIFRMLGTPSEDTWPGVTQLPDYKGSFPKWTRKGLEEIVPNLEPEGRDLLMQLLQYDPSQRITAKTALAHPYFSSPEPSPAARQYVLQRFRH

For orientation: GI50 means the concentration that inhibits growth by half. A lower GI50 goes with greater sensitivity of the cells. By half-life is commonly meant the time needed for the level to fall by half in the phase considered. Read a low half-life as fast loss. Broadly, the AUC is concentration integrated over time. Low values mean low exposure, high ones high exposure. As usually defined, the Ki is the equilibrium dissociation constant of an inhibitor or competing ligand from its target. On to `Cn1cc(-c2ccc(-c3cncc(Cl)c3N3CCC4(CCNC4=O)CC3)cc2)cn1`, for which the GI50 in the series with PANC-1 was 550 nM; with T47D it was 15.1 µM; in the series with MV4-11, 30 nM; with HCT-116, 46.2 µM; in the series with MDA-MB-231, 29.9 µM. The Activity result is recorded as “Toxic” in series [1], “Toxic” in [3], “Toxic” in series [5] and “Non-Toxic” in [6]. This compound showed a GI50 at 72 h in [2] greater than 50 µM. In [4], the half-life was 64.8 min. For the same compound, the AUC at 24 h in [7] came out at 17.5 µM·h. Moreover, on CDK8/Cyclin C, the Ki was found to be 9 nM.
What is called inhibition is the drop in the measured response relative to a control, in per cent. Broadly, the IC50 is the concentration at which inhibition is half-maximal. A higher IC50 goes with weaker potency in that assay. The Tmax is the time at which the peak concentration occurs. By bioavailability is commonly meant the share of a dose that reaches the circulation, judged against a reference dose that is usually intravenous. A low value points to little systemic uptake. As to `O=C1NCCC12CCN(c1c(Cl)cncc1-c1cc3ccccc3o1)CC2`, the GI50 in the series with PANC-1 is greater than 50000 nM; with T47D it was 16.2 µM; in the series on MV4-11, 360 nM; in the series on HCT-116, 40.6 µM; in the series with MDA-MB-231, 40.7 µM. Also, the Activity entry in series [1] was “Non-Toxic”; in [9], “Toxic”; in series [3], “Non-Toxic”; in series [5], “Non-Toxic”; in [6], “Non-Toxic”; in series [18], “Toxic”. For the same compound, the Activity in [27] is on record as 12%. For the same compound, growth in series [2] was halved (GI50 at 72 h) at 48.1 µM. Also, the inhibition result in [8], in [10], in series [13], in [14], in [17] and in series [19] was “inactive” each time. For the same compound, the inhibition entry in series [24] and in series [26] was “inactive” each time. The half-life was 54 min in series [4] and 20.4 min in series [23]. Inhibition in series [11] was half-maximal at 7.7 µM (IC50). Also, the inhibition in series [12], in [15] and in series [25] was greater than 50% in each case. The compound also gave an AUC at 24 h in series [7] of 14.6 µM·h. Moreover, the Tmax in series [16] stood at 2.4 min; in [21], 25.2 min. Besides, in [20], the Vd was 1.99 L/kg. In addition, the bioavailability in series [22] stood at 33%. Moreover, the Ki on CDK8/Cyclin C was 14 nM.
